# BindingDB's records for doi:10.1021/acs.jmedchem.0c01126 (The University of Tokyo, 2020)
# Molecular target: Probable G-protein coupled receptor 34 (Mus musculus, UniProt Q9R1K6)
# Test: Agonist activity at mouse GPR34 expressed in HEK293 cells co-transfected with AP-TGFalpha/Galphaq/i1 assessed as induction of ectodomain shedding of membrane bound AP-TGFalpha after 1 hr by p-NPP substrate based microplate reader analysis
# Summary of the method: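 HEK293 cells transiently transfected with AP-TGFα, chimeric Gα and mouse GPR34 vectors, then treated with compound. Empty-vector cells (AP-TGFα plus chimeric Gα) served as background. Receptor-specific AP-TGFα release was taken after subtracting that background, and concentration-response curves gave EC50 and Emax. Mean and SEM of 3−8 independent experiments.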
# Probable G-protein coupled receptor 34, sequence (Q9R1K6 whole entry, the tested form may be a part): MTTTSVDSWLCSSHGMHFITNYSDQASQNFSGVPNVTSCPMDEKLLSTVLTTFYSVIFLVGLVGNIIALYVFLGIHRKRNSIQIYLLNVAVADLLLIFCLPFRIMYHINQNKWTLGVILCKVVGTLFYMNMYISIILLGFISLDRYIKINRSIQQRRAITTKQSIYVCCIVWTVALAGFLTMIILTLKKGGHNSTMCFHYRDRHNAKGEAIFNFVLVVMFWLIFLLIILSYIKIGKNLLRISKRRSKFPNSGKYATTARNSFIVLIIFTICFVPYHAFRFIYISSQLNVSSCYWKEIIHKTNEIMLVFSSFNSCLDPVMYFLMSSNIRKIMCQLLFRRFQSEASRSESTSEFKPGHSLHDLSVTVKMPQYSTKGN
row,EC50,Compound
1,> 3.16 µM,CCCCCCCC/C=C\CCCCCCCC(=O)OCCOP(=O)(O)OC[C@H](N)C(=O)O
2,> 3.16 µM,CCCCCCCC/C=C\CCCCCCCC(=O)O[C@@H](C)COP(=O)(O)OC[C@H](N)C(=O)O
3,> 3.16 µM,CCCCCCCCCCCOc1ccccc1CCC(=O)O[C@H]1CCOC[C@H]1OP(=O)(O)OC[C@H](N)C(=O)O
4,> 3.16 µM,CCCCCCCCCCCOc1ccccc1CCC(=O)O[C@H]1COCC[C@@H]1OP(=O)(O)OC[C@H](N)C(=O)O

# Molecular target: Putative P2Y purinoceptor 10 (Mus musculus, UniProt Q8BFU7)
# Test: Agonist activity at mouse P2Y10 expressed in HEK293 cells co-transfected with AP-TGFalpha/Galphaq/i1 assessed as induction of ectodomain shedding of membrane bound AP-TGFalpha after 1 hr by p-NPP substrate based microplate reader analysis
# Summary of the method: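 Run the same way as the GPR34 shedding assay, but with a mouse P2Y10 expression vector in HEK293 cells alongside AP-TGFα and chimeric Gα. Receptor-specific AP-TGFα release was found by subtracting the empty-vector background. EC50 and Emax came from concentration-response curves. Mean and SEM of 3−8 independent experiments.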
# Putative P2Y purinoceptor 10, sequence (Q8BFU7 whole entry, the tested form may be a part): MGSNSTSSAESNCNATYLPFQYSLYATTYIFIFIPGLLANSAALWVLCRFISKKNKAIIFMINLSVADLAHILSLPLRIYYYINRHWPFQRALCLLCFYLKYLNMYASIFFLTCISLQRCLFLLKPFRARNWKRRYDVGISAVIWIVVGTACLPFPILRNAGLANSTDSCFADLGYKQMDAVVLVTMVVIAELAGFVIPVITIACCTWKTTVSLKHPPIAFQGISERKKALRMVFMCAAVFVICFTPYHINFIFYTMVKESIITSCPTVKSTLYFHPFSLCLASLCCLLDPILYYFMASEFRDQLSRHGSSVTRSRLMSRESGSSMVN
row,EC50,Compound
1,> 3.16 µM,CCCCCCCC/C=C\CCCCCCCC(=O)OC[C@@H](COC)OP(=O)(O)OC[C@H](N)C(=O)O
2,> 3.16 µM,CCCCCCCC/C=C\CCCCCCCC(=O)OC[C@H](COC)OP(=O)(O)OC[C@H](N)C(=O)O
3,> 3.16 µM,CCCCCCCC/C=C\CCCCCCCC(=O)OC[C@@H](COCC)OP(=O)(O)OC[C@H](N)C(=O)O
4,> 3.16 µM,CCCCCCCC/C=C\CCCCCCCC(=O)OC[C@@H](COCCC)OP(=O)(O)OC[C@H](N)C(=O)O
5,> 3.16 µM,COC[C@H](COC(=O)CCc1ccccc1OCc1cccc(Oc2ccccc2)c1)OP(=O)(O)OC[C@H](N)C(=O)O
6,> 3.16 µM,CCOC[C@H](COC(=O)CCc1ccccc1OCc1cccc(Oc2ccccc2)c1)OP(=O)(O)OC[C@H](N)C(=O)O

# Molecular target: G protein-coupled receptor 34a (Danio rerio, UniProt Q6XCC7)
# Test: Agonist activity at zebrafish GPR34 type a expressed in HEK293 cells co-transfected with AP-TGFalpha/Galphaq/i1 assessed as induction of ectodomain shedding of membrane bound AP-TGFalpha after 1 hr by p-NPP substrate based microplate reader analysis
# G protein-coupled receptor 34a, sequence (Q6XCC7 1-389): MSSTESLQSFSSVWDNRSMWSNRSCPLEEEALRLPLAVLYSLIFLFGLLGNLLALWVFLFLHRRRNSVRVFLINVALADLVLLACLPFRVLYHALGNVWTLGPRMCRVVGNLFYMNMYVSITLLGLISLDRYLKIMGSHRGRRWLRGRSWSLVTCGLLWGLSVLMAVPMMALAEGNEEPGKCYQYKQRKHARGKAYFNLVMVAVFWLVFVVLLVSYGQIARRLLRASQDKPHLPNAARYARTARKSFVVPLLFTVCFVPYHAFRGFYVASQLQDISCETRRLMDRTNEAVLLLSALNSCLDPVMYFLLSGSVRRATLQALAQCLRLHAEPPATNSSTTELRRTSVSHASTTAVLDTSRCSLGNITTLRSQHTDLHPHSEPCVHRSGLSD
row,EC50,Compound
1,> 3.16 µM,CCOC[C@H](COC(=O)CCc1ccccc1OCc1cccc(Oc2ccccc2)c1)OP(=O)(O)OC[C@H](N)C(=O)O
